Results on 14 compounds are retold here after ChEMBL document CHEMBL1138297, “Design, synthesis, and multivariate quantitative structure-activity relationship of salicylanilides--potent inhibitors of type III secretion in Yersinia” (J Med Chem, 2007).

As usually defined, the inhibition is the share of the control response that was lost under treatment.

For assay [1], the system named is Yersinia pseudotuberculosis. Description: Effect on T3S in Yersinia pseudotuberculosis 3 pIB29 assessed as inhibition of light emission at 100 uM by luciferase reporter gene assay. A digest of the protocol:
(§1)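 YPIII pIB29 (yopE-luxAB) reporter strain grown overnight at ambient temperature in BHI with 5 mM EGTA and 20 mM MgCl2 to deplete calcium. Culture adjusted to OD600 0.15-0.25 and added to compounds in DMSO (final ≤1%). Incubated 1 h at ambient temperature with shaking, then 2 h at 37 °C. Decanal substrate added and luminescence read at once. Triplicates; repeated on ≥2 occasions.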

Assay [2] concerns Yersinia pseudotuberculosis. Description: Effect on T3S in Yersinia pseudotuberculosis 3 pIB29 assessed as inhibition of light emission at 50 uM by luciferase reporter gene assay. In a few lines:
as §1
(In general: A reporter such as luciferase makes a cellular process visible.)

Assay [3] concerns Yersinia pseudotuberculosis. Put plainly: Effect on T3S in Yersinia pseudotuberculosis 3 pIB29 assessed as inhibition of light emission at 10 uM by luciferase reporter gene assay. A digest of the protocol:
as §1

The test system of assay [4] is Yersinia pseudotuberculosis. Description: Effect on T3S in Yersinia pseudotuberculosis 3 pIB29 assessed as inhibition of light emission at 2 uM by luciferase reporter gene assay. A digest of the protocol:
as §1

Assay [5] concerns Yersinia pseudotuberculosis. Description: Effect on T3S in Yersinia pseudotuberculosis 3 pIB29 assessed as inhibition of light emission at 5 uM by luciferase reporter gene assay. In a few lines: as §1
Assay [6] relates to Yersinia pseudotuberculosis. Description: Effect on T3S in Yersinia pseudotuberculosis 3 pIB29 assessed as inhibition of light emission at 20 uM by luciferase reporter gene assay. In a few lines: as §1
Assay [7] deals with Yersinia pseudotuberculosis. Put plainly: Effect on T3S in Yersinia pseudotuberculosis 3 pIB29 assessed as inhibition of light emission at 1 uM by luciferase reporter gene assay. A digest of the protocol: as §1
The test system of assay [8] is Yersinia pseudotuberculosis. Put plainly: Effect on T3S in Yersinia pseudotuberculosis 3 pIB29 assessed as inhibition of light emission at 0.5 uM by luciferase reporter gene assay. A digest of the protocol: as §1

Take `O=C(Nc1ccc(SC(F)(F)F)cc1)c1c(O)c(Cl)cc(Cl)c1Cl`: the inhibition turned out to be 100% in assay [1]; 100% in assay [2]; 58% in assay [3]; 18% in assay [4]; 54% in assay [5]; 68% in assay [6]. For the same compound, the figures for the inhibition in assay [7] and in assay [8] were 4% and 11%, respectively.
Turning to `CC(=O)Oc1ccc(Cl)cc1C(=O)Nc1ccc(Cl)c(C)c1`, the inhibition stood at 100% in assay [1]; 100% in assay [2]; 99% in assay [3]; 62% in assay [4]; 91% in assay [5]; 100% in assay [6]. Besides, the inhibition in assay [7] stood at 50%; in assay [8], 15%.
As for `O=C(Nc1cc(Cl)ccc1F)c1cc(I)cc(I)c1O`, the inhibition in assay [1] came out at 100%; in assay [2], 100%; in assay [3] it was 53%; in assay [4] it was 6%; in assay [5], 19%; in assay [6], 92%. Moreover, the inhibition came out at 2% in assay [7] and 7% in assay [8].
Turning to `O=C(Nc1ccc(Cl)cc1)c1cc(I)ccc1O`, the inhibition in assay [1] was 78%; in assay [2] it was 80%; in assay [3], 91%; in assay [4], 90%; in assay [5], 91%; in assay [6], 85%. In addition, the inhibition in assay [7] came out at 68%; in assay [8], 55%.
For the compound `CC(=O)Oc1c(I)cc(I)cc1C(=O)Nc1ccc(SC(F)(F)F)cc1`, the inhibition in assay [1] is 75%; in assay [2], 71%; in assay [3], 72%; in assay [4], 19%; in assay [5] it was 60%; in assay [6] it was 71%. Further, the inhibition in assay [7] and in assay [8] was 11% throughout.
Consider `CC(=O)Oc1ccc(I)cc1C(=O)Nc1ccc(SC(F)(F)F)cc1`, for which the inhibition is 100% in assay [1]; 99% in assay [2]; 58% in assay [3]; 80% in assay [4]; 56% in assay [5]; 74% in assay [6]. The inhibition in assay [7] came to 52%; in assay [8], 17%.
As for `O=C(Nc1ccc(Br)cc1)c1cc(I)cc(I)c1O`, the inhibition is 100% in assay [1]; 100% in assay [2]; 100% in assay [3]; 74% in assay [4]; 94% in assay [5]; 100% in assay [6]. Also, the figures for the inhibition in assay [7] and in assay [8] were 64% and 36%, respectively.
Turning to `O=C(Nc1ccc(Br)cc1)c1cccc(Cl)c1O`, the inhibition was determined as 100% in assay [1]; 96% in assay [2]; 24% in assay [3]; 12% in assay [4]; 12% in assay [5]; 62% in assay [6]. The results for the inhibition in assay [7] and in assay [8] were 6% and 5%, respectively.
For `CC(=O)Oc1c(Cl)cc(Cl)c(Cl)c1C(=O)Nc1ccc(SC(F)(F)F)cc1`, the inhibition in assay [1] came out at 92%; in assay [2], 89%; in assay [3], 67%; in assay [4] it was 42%; in assay [5], 47%; in assay [6], 95%. The results for the inhibition in assay [7] and in assay [8] were 15% and 5%, respectively.
On to `CC(=O)Oc1c(I)cc(I)cc1C(=O)Nc1ccc(Cl)cc1`, for which the inhibition in assay [1] stood at 99%; in assay [2], 99%; in assay [3] it was 76%; in assay [4] it was 17%; in assay [5], 54%; in assay [6] it was 98%. Moreover, the inhibition in assay [7] worked out at 7%; in assay [8], 3%.
In the case of `CC(=O)Oc1c(I)cc(I)cc1C(=O)Nc1cc(Cl)ccc1F`, the inhibition in assay [1] was 95%; in assay [2], 89%; in assay [3], 34%; in assay [4] it was 1%; in assay [5], 9%; in assay [6] it was 58%. In addition, the inhibition was found to be 1% in assay [7] and 6% in assay [8].
As to `Cc1cc(NC(=O)c2cc(Cl)ccc2O)ccc1Cl`, the inhibition in assay [1] amounted to 75%; in assay [2], 56%; in assay [3], 61%; in assay [4], 62%; in assay [5], 85%; in assay [6] it was 85%. Moreover, the values for the inhibition in assay [7] and in assay [8] were 50% and 15%, respectively.
Take `O=C(Nc1ccc(Br)cc1)c1cc(I)ccc1O`: the inhibition worked out at 60% in assay [1]; 62% in assay [2]; 71% in assay [3]; 68% in assay [4]; 68% in assay [5]; 67% in assay [6]. Moreover, the inhibition came to 49% in assay [7] and 20% in assay [8].
For the compound `O=C(Nc1ccc(F)cc1)c1cc(I)cc(I)c1O`, the inhibition in assay [1] was 100%; in assay [2] it was 99%; in assay [3] it was 62%; in assay [4], 6%; in assay [5], 26%; in assay [6] it was 78%. Moreover, the inhibition in assay [7] is 3%; in assay [8] it was 5%.
